CHOP UPR activ = activators of apoptotic arm of unfolded protein response (CHOP); CHO-CHOP luciferase reporter, UPR activation, luminescence; percent of tunicamycin response over DMSO baseline; activation, % at 10 µM; hit rate 0.34% among 330,000;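 active = at 10 µM dose, activation of 40% or more, normalized to positive control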;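 note: 100% = tunicamycin at 10 µg/mL and 0% = DMSO alone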
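Evaluation: % reporter activation, DMSO baseline versus tunicamycin full activation; System: CHO-CHOP luciferase reporter cell line; Input: 500 cells/well; Incubation: 6 h compound treatment, 37 °C; Measured by: Steady-Glo luciferase luminescence; Dosing: one dose, 10 µM in 0.5% DMSO; Buffer or medium: F12 medium, 10% FBS; Benchmarks: positive tunicamycin 10 µg/mL, negative DMSO alone.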
697 NFkB inh = lowers PMA/ionomycin-induced NF-kB signal in 697 B cells; 697 B-cell NF-kB luciferase reporter, 16 h; inhibition, % at 4 µM; hit rate 0.33% among 330,000; in the data active = inhibition above about 35%
UPR XBP1 act = adaptive UPR (XBP1) activation | hit rate 0.33% among 330,000 | CHO-XBP1 luciferase reporter, IRE1-XBP1 UPR activation, luminescence; percent of tunicamycin response, DMSO as zero | AID 463104 | activation, % at 20 µM;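 active = versus positive control, 20 µM dose yields 30% or more activation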;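 note: 100% = tunicamycin at 10 µg/mL and 0% = DMSO only wells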
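Assay system: IRE1-XBP1 luciferase reporter CHO line. Input: 1000 cells/well. Buffer or medium: F12 with 10% serum. Doses: 20 µM, 1% DMSO. Times: overnight seeding at 37 °C, 6 h compound treatment at 37 °C. Technique: Steady-Glo luciferase glow luminescence, 10 min after reagent addition.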
Jurkat NFkB inh = inhibitors of the PMA/ionomycin-induced NF-kB reporter in Jurkat cells | PMA/ionomycin-induced NF-kB luciferase reporter, luminescence | inhibition, % at 4 µM | hit rate 0.53% among 330,000 | AID 435003; in the data active = inhibition above about 50%
CHOP inh = blocks CHOP induction under ER stress | CHO-K1 CHOP-promoter luciferase, tunicamycin-induced, 15-18 h | inhibition, % at 10 µM | hit rate 3.8% among 220,000 | AID 2732;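 active = compounds that reduced the stress-induced luciferase reporter signal by more than about 70% of percent inhibition, limit read from the data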;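 note: 0% = tunicamycin plus vehicle and 100% = wells without tunicamycin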
Gli-Sufu antag = antagonists of Gli-Sufu signaling; AID 588413; inhibition, % at 5 µM; Sufu-KO-LIGHT fibroblasts, Gli luciferase reporter luminescence; hit rate 0.74% among 340,000;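 active = inhibition above about 55%, limit read from the data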;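 note: 0% = DMSO-treated cells and 100% = wells with medium but no cells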
An asterisk follows results filed as active; . = no result given. Most compounds without a hit are left out; they make up all but 3.9% or so of the library.

SMILES | CHOP UPR activ | 697 NFkB inh | UPR XBP1 act | Jurkat NFkB inh | CHOP inh | Gli-Sufu antag
CC(C)c1ccc2c(c1)CCC1C(C)(CN)CCCC21C (centres undefined) | . | . | . | . | 102* | 9
COc1cccc(/C=N/NC(=O)c2c(C)nc3ccc(Cl)cn23)c1O | -1 | 21 | 1 | 22 | . | 84*
Cc1ccc2nc(C)cc(Nc3ccc([N+](=O)[O-])cc3)c2c1 | . | . | . | . | 104* | 26
Cc1nc2ccccc2c2oc(C(=O)NCC3COc4ccccc4O3)cc12 (centres undefined) | -1 | -23 | 0 | 16 | 73* | 20
COC(=O)Nc1nnc(COc2ccccc2)s1 | 2 | -7 | 1 | -7 | 13 | 24
O=C(N/N=C/c1cccc(F)c1)c1c(O)c2c([nH]c1=O)CCCC2 | 2 | -89 | -6 | -114 | 82* | -74
O=C(CCNS(=O)(=O)c1ccccc1)Nc1ccccc1 | 0 | -6 | 0 | -7 | . | -2
CCN(CC)CCCN(C(=O)c1ccc(F)cc1)c1nc(-c2ccc(OC)cc2)cs1 | 1 | -10 | -4 | -2 | . | 34
O=C(NCC(c1cccs1)N1CCOCC1)c1cc(S(=O)(=O)N2CCOCC2)ccc1F (centres undefined) | 1 | -2 | -1 | -6 | . | -3
CC1=[N+](C)c2ccc3ccccc3c2C1(C)C | 8 | -17 | 11 | 35 | 19 | 70*
Cc1cccc(OCC(O)Cn2c(-n3nc(C)cc3C)nc3c2c(=O)[nH]c(=O)n3C)c1 (centres undefined) | 1 | 13 | -2 | 2 | 73* | -6
COC(=O)c1cc2occc2n1Cc1c(F)cccc1Cl | . | . | . | . | 46 | .
CC(=O)Nc1ccc(-c2csc(NC(=O)C3CCN(S(=O)(=O)c4cccs4)CC3)n2)cc1 | . | . | . | . | 81* | 22
Cc1cc(Cl)ccc1OC(C)C(=O)Nc1ccccc1N1CCOCC1 (centres undefined) | 1 | 24 | -2 | 13 | 74* | 33
COc1ccc(S(=O)(=O)NCc2ccccn2)cc1NC(=O)c1ccc(Cl)cc1 | 1 | -39 | -1 | 25 | . | 1
Nc1ccc2c(c1)C(=O)c1ccccc1-2 | 2 | 19 | 4 | -21 | . | -1
Cc1cc(/C=C2/SC(=S)N(c3cccc(C(F)(F)F)c3)C2=O)c(C)n1-c1cccnc1 | 12 | -31 | -1 | -3 | . | 71*
Cn1c(=O)[nH]c(=O)c2c1nc(CN1CCN(c3cccc(Cl)c3)CC1)n2CCc1ccccc1 | 1 | -10 | 2 | -9 | 82* | 8
COc1cc(OC)c2c(-c3cccc(-c4cccc(C)c4)c3)cc(=O)oc2c1 | 2 | -27 | 7 | . | . | -26
COc1ccc(C(=O)/C=C/Nc2ccc(S(=O)(=O)Nc3cccc(C(C)=O)c3)cc2)cc1 | 8 | -27 | 1 | -14 | 79* | 43
C=CCn1cc(/C=C/c2cc[n+](C)cc2)c2ccccc21 | 1 | 5 | -4 | 21 | . | 66*
O=C(COc1ccccc1[N+](=O)[O-])N1CCC(Cc2ccccc2)CC1 | -2 | -2 | -4 | 4 | 20 | 1
COCCN(C(=O)c1ccccc1F)c1nnc(-c2ccc(OC)cc2)s1 | 5 | -46 | 0 | -28 | . | -14
O=[N+]([O-])c1ccc(N/N=C\c2ccccc2OCc2ccccc2)cc1 | 2 | -15 | 0 | 16 | 76* | -5
CC1(C)CC2CC(C)(CN2C(=O)COc2cccc3ccccc23)C1 (centres undefined) | -1 | 0 | 0 | 12 | 91* | 2
SMILES | CHOP UPR activ | 697 NFkB inh | UPR XBP1 act | Jurkat NFkB inh | CHOP inh | Gli-Sufu antag
CCc1ccc(NC(=O)COC(=O)CC2CCCC2)cc1 | -1 | -40 | -1 | -13 | . | 9
Cc1ccc(N(C(=O)c2csnn2)C(C(=O)NC2CCCCC2)c2cccnc2)cc1C (centres undefined) | 0 | -2 | 0 | -29 | . | -7
O=C(Nc1ccccn1)c1cc2ccccc2o1 | -7 | -95 | -7 | -8 | 50 | -77
CCc1ccc(CNC(=O)c2cc3c(C)nc4ccccc4c3o2)cc1 | 5 | -23 | 4 | 22 | 80* | 39
Cc1ccc(NC(=O)Nc2nnc(Cc3ccc([N+](=O)[O-])cc3)s2)cc1 | 7 | -27 | 3 | -2 | 76* | -30
Cc1ccc2[nH]c(=O)c(N3CCOCC3)c(-c3ccccc3)c2c1 | 0 | 20 | -2 | 2 | 76* | 1
COc1cc(Br)cc(/C=C/c2ccc3cccc(O)c3n2)c1OC | 1 | -7 | 5 | -4 | . | 7
O=C(Nc1cccc(-c2nc3ccccc3s2)c1)c1ccc2c(c1)OCO2 | 5 | -8 | 2 | -14 | 27 | -14
COCC1CCCCN1C(=O)c1ccc2nc(Cc3ccc(OC)c(OC)c3)oc2c1 (centres undefined) | 1 | -20 | -2 | -1 | . | 15
C=CCOc1ccc(/C=C2\SC(=S)N(C(C(=O)O)c3ccccc3)C2=O)cc1 (centres undefined) | . | . | . | . | 90* | -7
O=c1[nH]c(SCc2ccc(Cl)cc2)nc2c1CCC2 | 0 | -30 | 2 | 0 | 30 | 20
O=C(Nc1cccc(-c2nc3cccnc3s2)c1)c1ccc(Cl)nc1 | 1 | -25 | 1 | -12 | 81* | 4
OC(CNCc1ccc(F)cc1)(c1ccc(F)cc1)c1ccc(F)cc1 | -1 | 6 | -1 | -9 | 72* | -1
c1ccc(OCCOCCN2CCN(C(c3ccccc3)c3ccccc3)CC2)cc1 | 2 | -31 | 2 | 4 | 73* | .
O=C(NC(=S)Nc1nc(-c2ccc(Br)cc2)cs1)c1ccco1 | 1 | -27 | 0 | -29 | 84* | 3
Cc1noc(C)c1C(=O)Nc1nc(C23CC4CC(CC(C4)C2)C3)cs1 | 6 | -10 | 3 | 10 | 83* | 0
O=C(C[C@H]1C[C@H](C(=O)N2CCCCC2)[C@@]2(CCc3ccccc3)c3[nH]c4cc(-c5ccco5)ccc4c3CCN2C1=O)NCCC1=CCCCC1 | 3 | 12 | 0 | . | . | 2
Cc1cc(C)c2nc(NNC(=O)c3ccc(S(=O)(=O)N4CC(C)CC(C)C4)cc3)sc2c1 (centres undefined) | 1 | -16 | 12 | -13 | 47 | -10
O=C(Nc1ccc(F)cc1)c1nc[nH]c1C(=O)Nc1ccc([N+](=O)[O-])cc1 | 8 | 2 | 14 | 15 | -39 | 5

Bioassay records (PubChem BioAssay)
